Reference: ChEMBL document CHEMBL3739417, “Synthesis and biological evaluation of novel 4,5-disubstituted 2H-1,2,3-triazoles as cis-constrained analogues of combretastatin A-4” (2015)

Assays:
Format in all cases: functional
M14 = assay: Growth inhibition of human M14 cells after 48 hrs by sulforhodamine B assay; details: M14, 48 h; for CC50: read-out: LD50 (the source's name)
Method in brief: (§1)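 NCI-60 panel screen by SRB assay (Rubinstein method). Percentage growth taken from optical density of SRB colour, read before and 48 hrs after exposure to compound or vehicle control. All analogues first screened at 10^-5 M. Analogues giving 60% growth inhibition at that level in at least eight lines then went to a five-concentration dose-response study.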

[1] = Growth inhibition of human SF539 cells after 48 hrs by sulforhodamine B assay; details: SF-539, 48 h; for LC50 (concentration giving 50% cell kill): read-out: LD50
Method in brief: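 NCI-60 sulforhodamine B screen. Compounds were first tested at a single dose of 10⁻⁵ M; hits, defined as ≥60% growth inhibition in at least eight lines, went on to a five-concentration dose–response. SRB optical density was read before and 48 h after exposure to compound or vehicle. Percentage growth was calculated from OD.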

[2] = Growth inhibition of human HCT116 cells after 48 hrs by sulforhodamine B assay; details: HCT-116, 48 h; for CC50: read-out: LD50 (the source's name); method in brief: as §1
[3] = Growth inhibition of human HOP92 cells after 48 hrs by sulforhodamine B assay; details: HOP-92, 48 h; for CC50: read-out: LD50 (the source's name); method in brief: as §1
SK-MEL-5 = assay: Growth inhibition of human SK-MEL-5 cells after 48 hrs by sulforhodamine B assay; details: SK-MEL-5, 48 h; for CC50: read-out: LD50 (the source's name); method in brief: as §1
[4] = Growth inhibition of human OVCAR4 cells after 48 hrs by sulforhodamine B assay; details: OVCAR-4, 48 h; for LC50 (concentration killing 50% of cells): read-out: LD50; method in brief: as §1
[5] = Growth inhibition of human Hs 578T cells after 48 hrs by sulforhodamine B assay; details: for CC50: read-out: LD50 (the source's name); method in brief: as §1
SK-MEL-28 = assay: Growth inhibition of human SK-MEL-28 cells after 48 hrs by sulforhodamine B assay; details: SK-MEL-28, 48 h; for CC50: read-out: LD50 (the source's name); method in brief: as §1
[6] = Growth inhibition of human UACC62 cells after 48 hrs by sulforhodamine B assay; details: UACC-62, 48 h; for CC50: read-out: LD50 (the source's name); method in brief: as §1

Structure (SMILES) | GI50 (M14) | CC50 (M14) | GI50 [1] | TGI [1] | LC50 (concentration giving 50% cell kill) [1] | GI50 [2] | CC50 [2] | GI50 [3] | CC50 [3] | GI50 (SK-MEL-5) | CC50 (SK-MEL-5) | GI50 [4] | LC50 (concentration killing 50% of cells) [4] | GI50 [5] | CC50 [5] | GI50 (SK-MEL-28) | CC50 (SK-MEL-28) | GI50 [6] | CC50 [6]
COc1ccc(-c2nn[nH]c2-c2cc(OC)c(OC)c(OC)c2)cc1 | < 0.01 µM | > 100 µM | < 0.01 µM | < 0.01 µM | > 100 µM | < 0.01 µM | > 100 µM | < 0.01 µM | > 100 µM | < 0.01 µM | > 100 µM | < 0.01 µM | > 100 µM | < 0.01 µM | > 100 µM | – | – | – | –
COc1cc(-c2n[nH]nc2-c2ccc3c(c2)OCCO3)cc(OC)c1OC | < 0.01 µM | > 100 µM | < 0.01 µM | – | > 100 µM | < 0.01 µM | > 100 µM | < 0.01 µM | > 100 µM | < 0.01 µM | > 100 µM | 0.034 µM | > 100 µM | 0.668 µM | > 100 µM | > 100 µM | > 100 µM | > 100 µM | > 100 µM
COc1ccc(-c2n[nH]nc2-c2cc(OC)cc(OC)c2)cc1 | < 0.01 µM | > 100 µM | 0.014 µM | – | > 100 µM | < 0.01 µM | > 100 µM | < 0.01 µM | > 100 µM | 0.027 µM | > 100 µM | – | – | 0.041 µM | > 100 µM | – | – | < 0.01 µM | > 100 µM
COc1cc(-c2n[nH]nc2-c2ccc3ccccc3n2)cc(OC)c1OC | 0.022 µM | > 100 µM | 0.02 µM | – | > 100 µM | 0.04 µM | > 100 µM | 0.099 µM | > 100 µM | 0.013 µM | > 100 µM | 0.077 µM | > 100 µM | – | – | > 100 µM | > 100 µM | 0.157 µM | > 100 µM
Clc1ccc(-c2n[nH]nc2-c2ccccn2)c(Cl)c1 | 14.3 µM | > 100 µM | – | – | – | 2.89 µM | > 100 µM | 3.28 µM | > 100 µM | 7.89 µM | > 100 µM | 3.04 µM | > 100 µM | 11.6 µM | > 100 µM | 5.39 µM | > 100 µM | 3.35 µM | > 100 µM
COc1cc(-c2n[nH]nc2-c2ccc3c(c2)OCO3)cc(OC)c1OC | – | – | 0.18 µM | – | > 100 µM | 0.18 µM | > 100 µM | 0.12 µM | > 100 µM | > 100 µM | > 100 µM | 0.08 µM | > 100 µM | 0.44 µM | > 100 µM | 0.24 µM | > 100 µM | > 100 µM | > 100 µM
